Screens as filed in PubChem.
HTR1E agonist: 5-HT1E (human) receptor agonism; P28566; hit rate 0.69% among 65,000; activation, % at 6 µM; CHO 5-HT1E Ga15 NFAT-bla reporter, FRET; 0% DMSO wells, 100% control agonist wells;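 active means activation above a set limit, the screen-wide mean activation plus 3 SD, cut at about 8.5% in these data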;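 further: 100% = positive control agonist at 1 µM giving full maximal response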
5HT1a ag: agonists of human 5-HT1a serotonin receptor; P08908; CHO 5-HT1a Ga15 NFAT-bla reporter, FRET ratio; 0% basal, 100% maximal reference agonist; activation, % at 10 µM; hit rate 0.56% among 65,000; AID 567;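 active means activation above the screen-wide mean activation plus 3 SD, cut at about 19% in these data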;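 further: 0% = DMSO wells and 100% = 5-CT at EC100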
Target sequence (P08908 whole entry, looked up): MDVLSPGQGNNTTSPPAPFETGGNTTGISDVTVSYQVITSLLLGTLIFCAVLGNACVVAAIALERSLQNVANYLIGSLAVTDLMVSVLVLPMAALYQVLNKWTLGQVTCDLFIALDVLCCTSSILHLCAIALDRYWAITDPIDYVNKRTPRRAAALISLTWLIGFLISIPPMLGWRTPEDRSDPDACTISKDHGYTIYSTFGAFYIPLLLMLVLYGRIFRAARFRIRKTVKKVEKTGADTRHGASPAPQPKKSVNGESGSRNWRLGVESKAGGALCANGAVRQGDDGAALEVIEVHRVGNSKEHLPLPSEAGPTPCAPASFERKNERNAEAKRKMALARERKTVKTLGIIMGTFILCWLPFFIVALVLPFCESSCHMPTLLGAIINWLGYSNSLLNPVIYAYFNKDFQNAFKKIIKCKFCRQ
5HT1a antag: 5-HT1a (human) receptor antagonism; CHO 5-HT1a Ga15 NFAT-bla reporter, antagonist mode; inhibition, % at 10 µM; hit rate 0.68% among 62,000;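 active means inhibition above the mean of all tested compounds plus 3 SD, cut at about 43% in these data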;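 further: receptor stimulated by 5-CT agonist at 100 nM near EC80; beta-lactamase reporter measured by ratiometric fluorescence of a cleavable substrate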
HEK293 NFkB inh: inhibitors of the PMA/ionomycin-induced NF-kB reporter in HEK293 cells | HEK-293 NF-kB luciferase reporter, luminescence | inhibition, % at 3 µM | hit rate 0.21% among 62,000;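 active means inhibition above the mean of all tested compounds plus 3 SD, cut at about 40% in these data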;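 further: 0% = stimulated DMSO wells and 100% = 10 µM reference inhibitor 5653914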
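Timing: 1 h pretreatment, 16 h stimulation, 37 °C; system: HEK-293 cells with stable firefly luciferase reporter driven by four HIV NF-kB elements; doses: 3 µM once, 0.30% DMSO; measured by: luciferase luminescence; control set: DMSO and 10 µM reference inhibitor; repeats: single test; reagent: PMA plus ionomycin mix as NF-kB-activating stimulus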
5HT1E antag: 5-HT1E (human) receptor antagonism; P28566; CHO 5-HT1E Ga15 NFAT-bla reporter, FRET, antagonist; inhibition, % at 6 µM; hit rate 0.99% among 65,000;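 active means inhibition above a set limit, the mean inhibition across every tested compound plus 3 SD, cut at about 29% in these data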;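 further: signal is the 460 over 535 nm emission ratio of beta-lactamase substrate; 0% = agonist plus DMSO wells and 100% = wells without agonist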
The depositor's hits bear a star; . = not tested or not shown. A selection: hits, their analogues and other compounds. The true share with any hit is near 2.6%.

SMILES	HTR1E agonist	5HT1a ag	5HT1a antag	HEK293 NFkB inh	5HT1E antag
CCCn1c(=O)c(C(=O)Nc2nnc(CC)s2)c(O)c2ccccc21	0	-2	16	20	7
COc1ccccc1N1CCN(Cc2ccc(OC)c(OC)c2OC)CC1	31*	4	62*	20	-1
N#Cc1nc(-c2ccccc2Cl)oc1N1CCOCC1	-1	0	10	11	11
COc1ccccc1-c1cc(C(F)(F)F)nc(S(=O)(=O)CCCC(=O)N2CCOCC2)n1	5	8	26	-5	59*
CCOC(=O)N1CCN(C(=O)c2ccc(CN(c3ccccc3)S(C)(=O)=O)cc2)CC1	0	-2	-6	2	0
CCO/C(C)=N/n1c2nc3ccccc3nc2c2c(=O)n(Cc3ccccc3Cl)c(C)nc21	0	-1	.	.	-6
CCOC(=O)c1[nH]c(C)c(C(=O)c2cc(F)ccc2F)c1C	0	-6	50*	42*	56*
Cc1nc(NC2=NCN(CCCN3CCOCC3)CN2)nc2c(C)cccc12	15*	-1	-11	5	-14
COC(=O)c1c(-c2cccs2)csc1NC(=O)c1cccnc1	1	1	-19	22	6
CCOc1ccccc1CN(Cc1ccco1)S(=O)(=O)c1ccc(-n2cnnn2)c(OC)c1	0	-3	54*	22	17
CCn1cc(Br)c(C(=O)Nc2cccc(SC)c2)n1	-1	-2	16	-3	6
Cn1c(=O)c2c(nc(CN3CCc4ccccc4C3)n2CC(=O)c2ccccc2)n(C)c1=O	1	0	7	11	5
CCn1c(=O)c2c3c(sc2n2c(SCc4ccc(F)cc4)nnc12)CCCC3	0	1	-15	13	3
c1ccc2c(c1)CCN2CCN1CCc2ccccc21	-1	-1	9	6	9
O=C(COc1ccccc1)Nc1ccc(S(=O)(=O)NCc2ccco2)cc1	1	-1	2	-12	-7
Cc1ccc(NC(=O)CN(c2ccccc2F)S(C)(=O)=O)cc1	-1	-2	12	4	-6
CCn1c(CSc2nnc(-c3ccc4c(c3)OCO4)o2)nc2cc(S(=O)(=O)N(C)C)ccc21	0	0	-1	8	5
CC(=O)Nc1ccccc1OCC(=O)c1cc(C)n(Cc2cccs2)c1C	0	-1	47*	55*	5
Cc1ccc(C)c(N2CCN(Cc3nnnn3C3CCCCC3)CC2)c1	42*	2	26	9	-9
COc1cccc(N2CCN(Cc3coc4c(Cl)cc(Cl)cc4c3=O)CC2)c1	32*	1	-1	14	-4
Cc1ccc(-c2nc3nc4ccccc4nc3n2Cc2ccco2)cc1	0	-3	50*	-45	28
COc1ccccc1NC(=O)N1CCN(c2cccc(C(F)(F)F)c2)CC1	13*	3	-10	10	-4
CN1Cc2cc(C(=O)c3cc(Cl)cc(CSc4ncccn4)c3O)cnc2NC1=O	-1	-3	60*	33	80*
COC(=O)c1nnn(-c2nonc2N)c1CSc1ccc(Cl)cc1	-1	-2	15	5	30*
NC(=O)c1c(NC(=O)c2cccs2)sc2c1CCCCCC2	11*	0	-3	-34	-15
SMILES	HTR1E agonist	5HT1a ag	5HT1a antag	HEK293 NFkB inh	5HT1E antag
CCn1c(=O)cc(SCC(=O)NCc2ccccn2)c2ccccc21	0	-1	0	13	10
CC1CCN(C(c2ccc(N(C)C)cc2)c2nnnn2Cc2ccccc2)CC1 (configuration not stated)	-1	-1	15	2	5
CCN1CCN(c2nc3c(c(=O)[nH]c(=O)n3C)n2CCCSc2ncccn2)CC1	0	62*	-6	10	0
N#Cc1c(N)nc(SCc2ccccn2)c(C#N)c1-c1cccs1	0	5	.	.	30*
O=C1CC(c2cccnc2)c2cc3c(cc2N1)OCO3 (configuration not stated)	1	0	-3	7	-3
Cc1ccc2[nH]c(=O)c(CN(Cc3cccnc3)C(=O)c3ccncc3)cc2c1	-1	-1	-3	14	5
Cc1ccccc1CS(=O)(=O)CCC(=O)NCCCN1CCN(c2ccccc2F)CC1	-1	1	11	11	11
O=C(Cc1cccs1)Nc1cccnc1	0	-4	7	7	2
COc1ccc(-c2cc(C(F)F)nc(-n3nc(C)cc3C)n2)cc1	0	83*	-12	5	-2
CC(=O)c1sc(NC(=O)C=C(C)C)nc1C	0	2	-10	3	-9
Cc1sc2ncnc(SC(C)C#N)c2c1C (configuration not stated)	0	-3	-6	7	31*
CC(C)c1nnc(NC(=O)Cn2nc(-c3ccc4c(c3)OCCO4)ccc2=O)s1	14*	-2	-1	15	0
COc1ccc(O)c(-c2cc(-c3cccs3)[nH]n2)c1	-2	-1	51*	8	8
CN(C)CCNC(=O)COc1cccc(Cl)c1	0	-4	10	5	-6
Cc1occc1-c1nnc(SCC(=O)NC(C)(C)C)n1C(C)c1ccccc1 (configuration not stated)	43*	1	10	12	0
CCOc1ccc(S(=O)(=O)Nc2cc(OC)ccc2OC)cc1	0	-2	52*	33	65*
O=C(CCNc1cccc(Cl)c1)c1ccco1	0	-1	4	12	-4
COC(=O)c1cc(-c2c(C)oc3cc(O)ccc3c2=O)c(C)o1	0	51*	0	8	1
Clc1ccccc1CNc1ncnc2nc[nH]c12	1	47*	3	4	-10
C=C(C)c1nc(N)nc(N)n1	0	32*	12	-3	2
N#CC1=C(O)C(c2ccccc2)n2c1nc(=O)c1ccccc12 (configuration not stated)	-1	-1	-4	-6	-13
COC(=O)C1=C(NC(=O)c2cccc(C)c2)CCS1	1	1	-3	0	-6
COc1ccc2c(c1)c1nnc(SC)nc1n2C	17*	2	4	1	13
COc1ccccc1C(=O)n1nc(-c2ccccc2)nc1NCc1ccco1	-1	-2	44*	5	0
CC(C)c1cc(=O)oc2c3c4c(cc12)CCCN4CCC3	0	-5	0	22	15
N#Cc1c(N)nc2c(c1-c1ccccc1)CCCC2	1	-2	2	10	6
